Measured values as given in ChEMBL document CHEMBL1154054, “Novel 4-(morpholin-4-yl)-N'-(arylidene)benzohydrazides: synthesis, antimycobacterial activity and QSAR investigations” (Eur J Med Chem, 2009).

Tests used:
Format in all cases: functional
[1] = system: Mycobacterium tuberculosis; assay: Antimycobacterial activity against multidrug resistant Mycobacterium tuberculosis at 0.05 ug/ml after 72 hrs by LRP assay
Method in brief: (§1)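 Luciferase reporter phage assay on M. tuberculosis (H37Rv, or clinical isolates resistant to S, H, R and E). Each sample had two drug-free controls and four drug concentrations, incubated 72 h at 37 °C. High-titer phAE129 phage plus 0.1 M CaCl₂ was added, then 4 h at 37 °C. Equal volume D-luciferin (0.3 mM, pH 4.5 citrate) was added; RLU integrated 10 s, duplicate mean; % RLU reduction vs control.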

[2] = system: Mycobacterium tuberculosis; assay: Antimycobacterial activity against multidrug resistant Mycobacterium tuberculosis at 0.5 ug/ml after 72 hrs by LRP assay; method in brief: as §1
[3] = system: Mycobacterium tuberculosis; assay: Antimycobacterial activity against multidrug resistant Mycobacterium tuberculosis at 5 ug/ml after 72 hrs by LRP assay; method in brief: as §1
[4] = system: Mycobacterium tuberculosis; assay: Antimycobacterial activity against multidrug resistant Mycobacterium tuberculosis at 10 ug/ml after 72 hrs by LRP assay; method in brief: as §1

SMILES	Activity [1] [%]	Activity [2] [%]	Activity [3] [%]	Activity [4] [%]
O=C(N/N=C/c1ccc(O)cc1)c1ccc(N2CCOCC2)cc1	43.92	73.58	88.08	88.45
COc1ccc(/C=N/NC(=O)c2ccc(N3CCOCC3)cc2)cc1	56.53	82.97	89.33	90.36
O=C(N/N=C/c1cccc([N+](=O)[O-])c1)c1ccc(N2CCOCC2)cc1	29.92	87.17	90.07	88.86
COc1cc(/C=N/NC(=O)c2ccc(N3CCOCC3)cc2)cc(OC)c1OC	35.83	96.88	90.29	90.24
Cc1ccc(/C=N/NC(=O)c2ccc(N3CCOCC3)cc2)cc1	48.49	87.24	90.83	91.37
O=C(N/N=C\C=C\c1ccccc1)c1ccc(N2CCOCC2)cc1	55.7	85.67	91.61	92.1
O=C(N/N=C/c1ccc(F)cc1)c1ccc(N2CCOCC2)cc1	83.22	86.33	93.28	95.09
NNC(=O)c1ccncc1 [ISONIAZID]	84.37	89.6	95.85	94.7
O=C(N/N=C1\C=CCO1)c1ccc(N2CCOCC2)cc1	58.54	86.92	92.52	93.72
CN(C)c1ccc(/C=N/NC(=O)c2ccc(N3CCOCC3)cc2)cc1	48.14	90.72	93.18	95.02
O=C(N/N=C/c1ccc(Cl)cc1)c1ccc(N2CCOCC2)cc1	67.15	89.91	91.19	94.29
